Source: PubChem (Broad Institute)
The entries come from a sample that favours hits as a whole.
T cruzi HTS: inhibitors of intracellular Trypanosoma cruzi. intracellular Trypanosoma cruzi in host cells, plate reader. activity score (inhibition), % at 5.01 µM. actives 4.9% (n = 22,000). AID 651903; in the data active means activity score above about 55%;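 further: parasites and compound incubated about four days before reading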
INS-1E rescue: preserves ATP levels in cytokine-treated INS-1E cells; INS-1E cytokine-induced death, ATP luminescence, 48 h; normalised: neutral wells 0, positive control 100; protection from cytokine-induced ATP loss, % at 10 µM; actives 0.1% (n = 20,000); AID 488910;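 active means mean replicate protection from cytokine-induced ATP loss at least 50% and at least 75% of replicates each reaching 50%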
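Assay system: INS-1E rat insulinoma cells. Amount: 8000 cells per well. Medium: phenol-red-free RPMI with 5% fetal bovine serum. Reagent: IL-1β, TNF-α and IFN-γ cytokine mix. Doses: one compound concentration, pin transfer. Schedule: 48 h co-treatment, 10 min post-lysis read. Detection: CellTiter-Glo luminescence measuring cellular ATP.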
A1 apoptosis 2: compounds inhibiting A1, read as caspase activation. 24,000 tested, under 10 active. caspase activation, % (concentration not given with the values). AID 2465. MEF A1-2A-BIM cells, caspase-Glo luminescence, 3 h; percent of clofoctol response, DMSO zero; in the data active means caspase activation above about 5.9%
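Material: mouse embryonic fibroblasts co-expressing A1 and BIM (A1-2A-BIM), primed for A1 dependence / Quantity: 2500 cells/well / Buffer or medium: RPMI-1640 growth medium with 10% FBS / Doses: 50 nL compound per well, pinned / Schedule: 3 h compound exposure at 37 °C / Signal: Caspase-Glo luminescence (DEVD substrate) / Measure: Caspase-3/7 activation, seen as rise in luminescence signal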
Of the large screens only hits and unclear results are named; the others gave an inactive call.

O=C1N(CCS(=O)(=O)c2ccccc2)c2ccccc2[C@H]2OC(c3ccc(OCCCO)cc3)=N[C@@]12CCS(=O)(=O)c1ccccc1	none (no result: T cruzi HTS, INS-1E rescue)
COc1cc2c(cc1OC)CN(C(=O)[C@@H]1[C@H]3C(=O)O[C@H](c4ccccc4)[C@H](c4ccccc4)N3[C@H](c3ccc(O)cc3)[C@@]13C(=O)Nc1ccc(C#CC4=CCCCC4)cc13)CC2	none (no result: T cruzi HTS, INS-1E rescue)
COC(=O)CCCCCCC(=O)N/N=C/c1ccc(NC(=O)OC(C)(C)C)cc1	none (no result: A1 apoptosis 2)
O=C(NO)c1cccc(C(=O)N/N=C/c2ccc(O)c(O)c2)c1	none
C[C@H]1CN([C@@H](C)CO)C(=O)c2cccc(NC(=O)CCCCCC(=O)Nc3ccccc3N)c2O[C@H]1CN(C)Cc1ccc(Cl)c(Cl)c1	T cruzi HTS 70
C[C@@H]1CN([C@H](C)CO)C(=O)c2cc(NC(=O)Nc3cccc4ccccc34)ccc2O[C@H]1CN(C)Cc1ccc(-c2ccccc2)cc1	T cruzi HTS 86
COc1ccc(S(=O)(=O)Nc2ccc3c(c2)CC(=O)N([C@@H](C)CO)C[C@H](C)[C@@H](CN(C)S(=O)(=O)c2ccc(OC)cc2)O3)cc1	none
Cn1cc(/C=N/NC(=O)CCCCCC(=O)NO)c2ccccc21	none (no result: T cruzi HTS, INS-1E rescue)
COc1ccc(NC(=O)Nc2cccc3c2O[C@H](CN(C)S(=O)(=O)c2ccc(OC)cc2)[C@@H](C)CN([C@H](C)CO)C3=O)cc1	none
[N-]=[N+]=Nc1ccc(C[C@H]2C(=O)O[C@@H](Cc3ccccc3)[C@H]3C=C(/C=C/C4CC4)CN32)cc1	none (no result: T cruzi HTS, INS-1E rescue)
C[C@@H]1CN([C@H](C)CO)C(=O)Cc2cc(NC(=O)Nc3ccc(F)cc3)ccc2O[C@H]1CN(C)Cc1ccc(Cl)c(Cl)c1	T cruzi HTS 62
COc1ccc(NC(=O)Nc2cccc3c2O[C@@H](CN(C)Cc2ccc(C(=O)Nc4ccccc4N)cc2)[C@H](C)CN([C@@H](C)CO)C3=O)cc1	T cruzi HTS 77 (no result: A1 apoptosis 2)
COc1ccc(S(=O)(=O)Nc2ccc3c(c2)CC(=O)N([C@H](C)CO)C[C@@H](C)[C@H](CN(C)S(=O)(=O)c2ccc(Cl)cc2)O3)cc1	none (no result: A1 apoptosis 2)
Cc1ccc(S(=O)(=O)Nc2ccc3c(c2)CC(=O)N([C@H](C)CO)C[C@@H](C)[C@H](CN(C)CC2CCCCC2)O3)cc1	T cruzi HTS 85.3
O=C(CCCCCCC(=O)N/N=C\c1cccc(Br)c1)NO	INS-1E rescue 68 (no result: A1 apoptosis 2)
C[C@@H]1CN([C@@H](C)CO)C(=O)c2cc(NC(=O)Cc3cn(C)c4ccccc34)ccc2O[C@H]1CN(C)Cc1ccc(C(F)(F)F)cc1	T cruzi HTS 82
C[C@@H]1CN([C@@H](C)CO)C(=O)c2cccc(NC(=O)c3cnccn3)c2O[C@H]1CN(C)Cc1ccc(C(F)(F)F)cc1	none
O=C(CCCCCCC(=O)Nc1ccccc1O)N/N=C/[C@H](O)[C@@H](O)[C@H](O[C@@H]1O[C@H](CO)[C@H](O)[C@H](O)[C@H]1O)[C@H](O)CO	none (no result: A1 apoptosis 2)
COc1ccc(NC(=O)N(C)C[C@H]2Oc3c(NS(=O)(=O)c4ccc(F)cc4)cccc3C(=O)N([C@@H](C)CO)C[C@H]2C)cc1	T cruzi HTS 64
C[C@H](CO)N1C[C@H](C)[C@H](CN(C)S(=O)(=O)c2ccc(F)cc2)Oc2ncc(-c3cccc(C(F)(F)F)c3)cc2C1=O	T cruzi HTS 89 (no result: INS-1E rescue)
C[C@@H]1CN([C@H](C)CO)C(=O)c2cccc(NC(=O)c3ccncc3)c2O[C@@H]1CN(C)C(=O)Nc1ccc(F)cc1	none
C[C@H](CO)N1C[C@H](C)[C@@H](CN(C)S(=O)(=O)c2cccs2)Oc2c(NC(=O)c3nc4ccccc4s3)cccc2C1=O	T cruzi HTS 57
C[C@H](CO)N1C[C@H](C)[C@@H](CN(C)S(=O)(=O)c2cccs2)Oc2c(NC(=O)Nc3ccc(C(F)(F)F)cc3)cccc2C1=O	none
Cc1ccc(S(=O)(=O)Nc2ccc3c(c2)C(=O)N([C@H](C)CO)C[C@@H](C)[C@@H](CN(C)Cc2ccc(Cl)c(Cl)c2)OCCCC[C@H](C)O3)cc1	none (no result: T cruzi HTS, INS-1E rescue)
O=C(N/N=C/C(Br)=C/c1ccccc1)c1ccccn1	none (no result: A1 apoptosis 2)
Cc1noc(C)c1S(=O)(=O)Nc1ccc2c(c1)C(=O)N([C@@H](C)CO)C[C@H](C)[C@@H](CN(C)Cc1ccc(Cl)c(Cl)c1)O2	T cruzi HTS 66
C[C@H](CO)N1C[C@H](C)[C@@H](CN(C)Cc2ccncc2)Oc2c(NC(=O)c3nc4ccccc4s3)cccc2C1=O	none
O=S(=O)(N[C@@H]1CCCN(Cc2cccc(OCCO)c2)C1)c1cccc(F)c1	none (no result: T cruzi HTS, INS-1E rescue)
C[C@@H]1CN([C@H](C)CO)C(=O)c2cccc(NC(=O)Nc3ccc(C(F)(F)F)cc3)c2O[C@@H]1CN(C)C(=O)NC1CCCCC1	T cruzi HTS 82
N#Cc1ccc(/C=N/NC(=O)c2ccccn2)cc1	none
C[C@H]1CN([C@@H](C)CO)C(=O)Cc2cc(NS(=O)(=O)c3ccccc3)ccc2O[C@H]1CN(C)Cc1ccc(-c2ccccc2)cc1	none (no result: A1 apoptosis 2)
C[C@@H]1CN([C@@H](C)CO)C(=O)c2cccc(NC(=O)Nc3ccc(C(F)(F)F)cc3)c2O[C@@H]1CN(C)Cc1ccc(C(=O)Nc2ccccc2N)cc1	T cruzi HTS 77.5 (no result: A1 apoptosis 2)
COCCOC(=O)N1C(=O)[C@@]2(c3cc(C#CCC(C(=O)OC)C(=O)OC)ccc31)[C@H](C(N)=O)[C@H]1C(=O)O[C@H](c3ccccc3)[C@H](c3ccccc3)N1[C@@H]2c1ccccc1OCCO	none (no result: T cruzi HTS, INS-1E rescue)
COc1ccc(S(=O)(=O)Nc2ccc3c(c2)CC(=O)N([C@H](C)CO)C[C@H](C)[C@H](CN(C)S(=O)(=O)c2ccc(Cl)cc2)O3)cc1	none
CC(C)=CCC[C@@H](C)C/C=N/NC(=O)CCCCC(=O)NO	none
C[C@H]1CN([C@@H](C)CO)C(=O)Cc2cc(NS(=O)(=O)c3ccc(Cl)cc3)ccc2O[C@H]1CN(C)S(=O)(=O)c1ccc(Cl)cc1	none
COC(=O)C1=C/c2ccccc2C(C)N(Cc2ccc(OC)cc2)/C=C\1C(=O)OC (stereo not drawn)	none (no result: T cruzi HTS, INS-1E rescue)
COc1ccc(S(=O)(=O)Nc2ccc3c(c2)C(=O)N([C@@H](C)CO)C[C@H](C)[C@@H](CN(C)C(=O)NC2CCCCC2)O3)cc1	none (no result: INS-1E rescue, A1 apoptosis 2)
C=C(C)[C@@H]1CC=C(/C=N/NC(=O)CCCCCCC(=O)O)CC1	none
C=CCC/C=N/NC(=O)CCCCCC(=O)O	none
C[C@@H]1CN([C@@H](C)CO)C(=O)c2cccc(NC(=O)Nc3ccc4c(c3)OCO4)c2O[C@H]1CN(C)Cc1ccc(Oc2ccccc2)cc1	T cruzi HTS 70
C[C@H](CO)N1C[C@H](C)[C@@H](CN(C)Cc2ccncc2)Oc2c(NC(=O)CCCCCC(=O)Nc3ccccc3N)cccc2C1=O	none
Cc1ccc(S(=O)(=O)Nc2ccc3c(c2)C(=O)N([C@@H](C)CO)C[C@H](C)[C@H](CN(C)Cc2ccc(C(=O)O)cc2)O3)cc1	none (no result: A1 apoptosis 2)
C[C@@H]1CN([C@@H](C)CO)C(=O)c2cccc(NC(=O)c3ccncc3)c2O[C@@H]1CN(C)Cc1ccc(Oc2ccccc2)cc1	T cruzi HTS 77.9
COc1ccc2[nH]c(=O)[nH]c(=O)c2c1	none (no result: T cruzi HTS, INS-1E rescue)
C[C@H]1CN([C@@H](C)CO)C(=O)c2cc(NC(=O)Nc3ccc(C(F)(F)F)cc3)ccc2O[C@@H]1CN(C)S(=O)(=O)c1cccs1	none (no result: A1 apoptosis 2)
C[C@H](CO)N1C[C@H](C)[C@@H](CN(C)Cc2ccccc2)Oc2ccc(NC(=O)Nc3ccc4c(c3)OCO4)cc2CC1=O	none (no result: T cruzi HTS, INS-1E rescue)
